# Measurements collected from several papers.
# Compare with care: the assays were run in different laboratories. pIC50: −log10 of the molar value.
SMILES,organism,assay,system,conditions,quantity,result
COC(=O)c1cc(-c2cccc(NC(=O)Nc3cc(Cl)ccc3Cl)c2)on1,Klebsiella pneumoniae,"microbial growth, broth dilution",BAA1705,,MIC,> 64 µg/mL
NCCc1ccc(O)cc1,Cryptosporidium parvum,"parasite growth, imaging",HCT-8,"1 mM, 24 h, intracellular",activity vs control,94%
Cc1c(NN=C(C#N)C2=NC(=O)CS2)c(=O)n(-c2ccccc2)n1C,Klebsiella pneumoniae,"microbial killing, broth dilution",,,MBC,2 µg/mL
N#Cc1c[nH]c2ccccc12,Cryptosporidium parvum,parasite growth,HCT-8,"24 h, intracellular",EC90,386 µM
CCC(CCCCCCCCCCc1cc(O)cc(O)c1)C(C)C (stereo not drawn),Streptococcus pneumoniae,microbial growth,,,pIC50,4.52
COC(=O)c1cc(-c2cccc(NC(=O)Nc3ccccc3F)c2)on1,Klebsiella pneumoniae,"microbial growth, broth dilution",BAA1705,,MIC,> 64 µg/mL
CC(C)CCCCCCCCCCCCCCCc1cc(O)cc(O)c1,Klebsiella pneumoniae,microbial growth,ATCC29665,,pIC50,< 3.70
COC(=O)c1cc(-c2cccc(NC(=S)Nc3ccc(C#N)cc3)c2)on1,Klebsiella pneumoniae,"microbial growth, broth dilution",BAA1705,,MIC,> 64 µg/mL
CC(C)C(C)CCCCCCCCCCCc1cc(O)cc(O)c1 (stereo not drawn),Klebsiella pneumoniae,microbial growth,ATCC29665,,pIC50,< 3.70
COC(=O)c1cc(-c2cccc(NC(=S)Nc3ccc(OC)cc3)c2)on1,Klebsiella pneumoniae,"microbial growth, broth dilution",BAA1705,,MIC,> 64 µg/mL
CCCCCCCCCCCCCCCc1cc(O)cc(O)c1,Streptococcus pneumoniae,microbial growth,,,pIC50,< 3.70
Oc1cccc2cccnc12,Klebsiella pneumoniae,"microbial growth, broth dilution",ATCC700603,,IC50,49.5 µg/mL
